Results from BindingDB's records for doi:10.1021/jm00399a033 (Schering-Plough, 1988).

Molecular target: T1, Angiotensin-converting enzyme (Oryctolagus cuniculus, UniProt P12822)
T1 sequence (P12822 whole entry): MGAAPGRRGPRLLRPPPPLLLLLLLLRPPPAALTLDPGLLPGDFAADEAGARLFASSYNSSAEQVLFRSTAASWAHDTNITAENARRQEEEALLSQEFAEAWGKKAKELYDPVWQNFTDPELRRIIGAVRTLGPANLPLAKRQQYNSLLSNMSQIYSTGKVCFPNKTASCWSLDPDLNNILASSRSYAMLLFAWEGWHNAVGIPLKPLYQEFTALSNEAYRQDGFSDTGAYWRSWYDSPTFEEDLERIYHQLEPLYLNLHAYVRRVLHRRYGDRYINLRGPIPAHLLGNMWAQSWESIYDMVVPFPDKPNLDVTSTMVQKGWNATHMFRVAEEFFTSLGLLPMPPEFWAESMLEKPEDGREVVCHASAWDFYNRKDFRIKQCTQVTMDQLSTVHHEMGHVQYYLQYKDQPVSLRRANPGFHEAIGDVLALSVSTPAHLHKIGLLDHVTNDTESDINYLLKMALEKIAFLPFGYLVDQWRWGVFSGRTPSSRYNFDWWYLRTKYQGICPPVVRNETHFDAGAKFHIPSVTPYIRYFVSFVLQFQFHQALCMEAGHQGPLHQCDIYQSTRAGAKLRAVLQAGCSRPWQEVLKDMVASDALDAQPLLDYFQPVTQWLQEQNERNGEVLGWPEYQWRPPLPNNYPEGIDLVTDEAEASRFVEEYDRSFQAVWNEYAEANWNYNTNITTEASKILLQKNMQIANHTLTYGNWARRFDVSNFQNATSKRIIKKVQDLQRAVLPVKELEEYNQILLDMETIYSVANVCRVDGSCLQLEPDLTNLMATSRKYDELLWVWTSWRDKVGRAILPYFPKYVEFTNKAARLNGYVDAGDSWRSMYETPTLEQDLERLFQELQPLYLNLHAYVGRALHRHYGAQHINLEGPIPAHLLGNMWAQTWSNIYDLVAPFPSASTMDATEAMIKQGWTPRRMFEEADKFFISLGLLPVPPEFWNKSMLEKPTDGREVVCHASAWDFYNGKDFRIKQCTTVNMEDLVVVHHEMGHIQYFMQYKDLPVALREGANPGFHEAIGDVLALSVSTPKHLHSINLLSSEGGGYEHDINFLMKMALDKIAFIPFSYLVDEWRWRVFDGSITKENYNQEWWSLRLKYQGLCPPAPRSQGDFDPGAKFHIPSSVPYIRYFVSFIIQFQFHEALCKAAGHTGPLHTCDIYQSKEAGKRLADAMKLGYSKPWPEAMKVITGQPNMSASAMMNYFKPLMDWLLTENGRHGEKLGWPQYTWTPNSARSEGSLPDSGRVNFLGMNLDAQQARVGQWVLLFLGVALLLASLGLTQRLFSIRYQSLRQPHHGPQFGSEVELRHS
Assay: In vitro inhibition of Angiotensin I converting enzyme with relative to captopril(=1)
In short: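 Crude ACE from rabbit lung acetone powder extracted in 50 mM potassium phosphate pH 8.3, spun 40000g. Final assay: 100 mM phosphate pH 8.3, 300 mM NaCl, 5 mM hippuryl-His-Leu; enzyme added last, 30 min at 37 °C, stopped with HCl. Hippuric acid extracted into EtOAc, dried, redissolved in water, read by absorbance.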

IC50: 200 nM
Compound: O=C(O)[C@@H]1CCCN1C(=O)CCS
